ChEMBL document CHEMBL4368872, “Synthesis and anticonvulsant activity of phenoxyacetyl derivatives of amines, including aminoalkanols and amino acids” (Medchemcomm, 2018)
Active and inactive are the calls of the source.

Legend:
[1] = Neurotoxicity in Sprague-Dawley rat at 300 mg/kg, ip measured after 2 hrs by rotarod test; format: toxicity, organism-based; conditions: in vivo
Method in brief: (§1)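 Rat neurotoxicity after i.p. or p.o. dosing was scored as animals impaired / animals tested at each time point. For p.o. dosing, TD50 was obtained by probit analysis.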

Mus musculus [2] = assay: Anticonvulsant activity in ip dosed CF-1 mouse model of maximal electroshock-induced seizure assessed as suppression of tonic hind limb extension; format: functional; conditions: CF-1, ip
Mus musculus [3] = assay: Anticonvulsant activity in CF-1 mouse model of maximal electroshock-induced seizure assessed as suppression of tonic hind limb extension at 110 mg/kg, ip measured at 0.5 hrs post dose; format: functional, organism-based
Method in brief: (§2)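 Mice dosed i.p. and given maximal electroshock at 50 mA. Read-out is protection, reported as number protected / number tested at 0.25, 0.5, 1 and 4 h after dosing.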

Mus musculus [4] = assay: Anticonvulsant activity in CF-1 mouse model of maximal electroshock-induced seizure assessed as suppression of tonic hind limb extension at 110 mg/kg, ip measured at 1 hr post dose; format: functional, organism-based; method in brief: as §2
[5] = Neurotoxicity in CF-1 mouse at 100 mg/kg, ip measured after 0.25 hrs by rotarod test; format: toxicity, organism-based; conditions: in vivo
Method in brief: (§3)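 Mice dosed i.p. were placed on a 1 in. knurled rod turning at 6 rpm. Toxicity was scored as failure to keep balance for at least 1 min, i.e. falling off three or more times. Results are reported as animals showing toxicity / animals tested at each time point.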

[6] = Neurotoxicity in CF-1 mouse at 220 mg/kg, ip measured after 1 hr by rotarod test; format: toxicity, organism-based; conditions: in vivo; method in brief: as §3
[7] = Neurotoxicity in CF-1 mouse at 220 mg/kg, ip measured after 4 hrs by rotarod test; format: toxicity, organism-based; conditions: in vivo; method in brief: as §3
[8] = Neurotoxicity in ip dosed CF-1 mouse by rotarod test; format: toxicity, organism-based; conditions: in vivo; method in brief: as §3
[9] = Protection index, ratio of TD50 for neurotoxicity in ip dosed CF-1 mouse to ED50 for anticonvulsant activity in CF-1 mouse model of maximal electroshock-induced seizure; format: toxicity, organism-based; conditions: in vivo, read-out: Ratio TD50/ED50
Rattus norvegicus [10] = assay: Anticonvulsant activity in po dosed Sprague-Dawley rat model of maximal electroshock-induced seizure assessed as suppression of tonic hind limb extension; format: functional
Method in brief: (§4)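 Rats dosed p.o. and tested by MES at 150 mA. ED50 derived by probit analysis from quantitative dose groups, run at the time of peak effect (hours).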

[11] = Neurotoxicity in Sprague-Dawley rat at 300 mg/kg, ip measured after 0.25 hrs by rotarod test; format: toxicity, organism-based; conditions: in vivo; method in brief: as §1
[12] = Neurotoxicity in Sprague-Dawley rat at 300 mg/kg, ip measured after 0.5 hrs by rotarod test; format: toxicity, organism-based; conditions: in vivo; method in brief: as §1
[13] = Neurotoxicity in Sprague-Dawley rat at 30 mg/kg, ip measured after 4 hrs by rotarod test; format: toxicity, organism-based; conditions: in vivo; method in brief: as §1
[14] = Neurotoxicity in Sprague-Dawley rat at 100 mg/kg, ip measured after 4 hrs by rotarod test; format: toxicity, organism-based; conditions: in vivo; method in brief: as §1
Rattus norvegicus [15] = assay: Anticonvulsant activity in hippocampal kindling Sprague-Dawley rat model assessed as decrease of seizure score at 100 mg/kg, ip administered as single dose measured up to 135 mins; format: functional, organism-based
Method in brief: (§5)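 Rats implanted with a hippocampal electrode and kindled with suprathreshold trains (200 µA, 10 s, 50 Hz) every 30 min for 6 h on alternate days until fully kindled. One week later they received a single i.p. dose. Seizure score (Racine scale) and afterdischarge duration were recorded at 0–135 min and compared with the control stimulus given 15 min before dosing; each animal served as its own control. Values are mean ± SEM.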

[16] = Neurotoxicity in Sprague-Dawley rat assessed as abnormal behavior at 100 mg/kg, ip administered as single dose measured after 0.25 hrs by rotarod test; format: toxicity, organism-based; conditions: in vivo; method in brief: as §1
Rattus norvegicus [17] = assay: Anticonvulsant activity in hippocampal kindling Sprague-Dawley rat model assessed as after discharge time at 50 mg/kg, ip administered as single dose measured after 15 mins; format: functional; method in brief: as §5
Rattus norvegicus [18] = assay: Anticonvulsant activity in hippocampal kindling Sprague-Dawley rat model assessed as after discharge time at 50 mg/kg, ip administered as single dose measured after 45 mins; format: functional; method in brief: as §5
Rattus norvegicus [19] = assay: Anticonvulsant activity in hippocampal kindling Sprague-Dawley rat model assessed as after discharge time at 50 mg/kg, ip administered as single dose measured after 75 mins; format: functional; method in brief: as §5
Rattus norvegicus [20] = assay: Anticonvulsant activity in hippocampal kindling Sprague-Dawley rat model assessed as after discharge time at 100 mg/kg, ip administered as single dose measured immediately; format: functional; method in brief: as §5
Rattus norvegicus [21] = assay: Anticonvulsant activity in hippocampal kindling Sprague-Dawley rat model assessed as after discharge time at 100 mg/kg, ip administered as single dose measured after 75 mins; format: functional; method in brief: as §5
Rattus norvegicus [22] = assay: Anticonvulsant activity in hippocampal kindling Sprague-Dawley rat model assessed as after discharge time at 100 mg/kg, ip administered as single dose measured after 105 mins; format: functional; method in brief: as §5
Rattus norvegicus [23] = assay: Anticonvulsant activity in hippocampal kindling Sprague-Dawley rat model assessed as after discharge time at 100 mg/kg, ip administered as single dose measured after 135 mins; format: functional; method in brief: as §5
Astrocyte [24] = assay: Cytotoxicity against mouse astrocytes at 10 to 200 uM after 24 hrs by MTT assay; format: cell-based
Method in brief: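 Mouse astrocyte line (CRL-2541) grown in DMEM with 10% FBS at 37 °C, 5% CO2. Seeded at 1×10^4 per well in 1% FBS medium, treated with 10–200 µM for 24 h against vehicle controls. MTT reagent added for 4 h at 37 °C, crystals dissolved, absorbance read at 570 nm.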

Astrocyte [25] = assay: Cytotoxicity against mouse astrocytes assessed as effect on cell proliferation at 10 to 200 uM after 72 hrs by crystal violet staining based spectrophotometric method
Method in brief: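 Proliferation in mouse astrocyte line: 1×10^4 cells per well, exposed 24 h after seeding to 10–200 µM for 72 h. Fixed in 3.7% formaldehyde, stained 10 min with 0.01% crystal violet, dye eluted with methanolic citric acid/sodium citrate, OD at 540 nm.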

Mus musculus [26] = assay: Anticonvulsant activity in ip dosed CF-1 mouse model of maximal electroshock-induced seizure assessed as time required for suppression of tonic hind limb extension; format: functional
Rattus norvegicus [27] = assay: Anticonvulsant activity in po dosed Sprague-Dawley rat model of maximal electroshock-induced seizure assessed as time required for suppression of tonic hind limb extension; format: functional; method in brief: as §4
Mus musculus [28] = assay: Anticonvulsant activity in CF-1 mouse model of maximal electroshock-induced seizure assessed as suppression of tonic hind limb extension at 100 mg/kg, ip measured at 0.25 hrs post dose; format: functional, organism-based; method in brief: as §2
[29] = Neurotoxicity in CF-1 mouse at 300 mg/kg, ip measured after 0.5 hrs by rotarod test; format: toxicity, organism-based; conditions: in vivo; method in brief: as §3
Rattus norvegicus [30] = assay: Anticonvulsant activity in Sprague-Dawley rat model of maximal electroshock-induced seizure assessed as suppression of tonic hind limb extension at 30 mg/kg, po measured at 4 hrs post dose; format: functional, organism-based
Method in brief: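 Rats given 30 mg/kg p.o. and tested by maximal electroshock at 150 mA. Scored as number protected / number tested (4 per group) at 0.25, 0.5, 1, 2 and 4 h after dosing.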

[31] = Neurotoxicity in Sprague-Dawley rat at 100 mg/kg, ip measured after 0.25 hrs by rotarod test; format: toxicity, organism-based; conditions: in vivo; method in brief: as §1

Cc1cccc(C)c1OCC(=O)N[C@H](C)CO
Activity [1]: Toxic
ED50 (Mus musculus [2]): 97.9 mg/kg
Activity (Mus musculus [3]): inactive
Activity (Mus musculus [4]): inactive
Activity [5]: Non-Toxic
Activity [6]: Non-Toxic
Activity [7]: Non-Toxic
TD50 [8]: 140 mg/kg
selectivity ratio [9]: 1.43
ED50 (Rattus norvegicus [10]): 12 mg/kg
Activity [11]: Toxic
Activity [12]: Toxic
Activity [13]: Non-Toxic
Activity [14]: Non-Toxic
Activity (Rattus norvegicus [15]): Active
Activity [16]: Toxic
Time (Rattus norvegicus [17]): 71 s
Time (Rattus norvegicus [18]): 73 s
Time (Rattus norvegicus [19]): 75 s
Time (Rattus norvegicus [20]): 68 s
Time (Rattus norvegicus [21]): 80 s
Time (Rattus norvegicus [22]): 77 s
Time (Rattus norvegicus [23]): 76 s
Activity (Astrocyte [24]): Non-Toxic
Activity (Astrocyte [25]): Non-Toxic
Time (Mus musculus [26]): 0.25 h
Time (Rattus norvegicus [27]): 0.5 h

CCC(O)CNC(=O)COc1c(C)cccc1C (stereo unspecified)
Activity (Mus musculus [28]): Active
Activity [29]: Toxic
Activity (Rattus norvegicus [30]): inactive
Activity [31]: Active
